Tests used:
Liver microsome = test: Drug level in Sprague-Dawley rat liver microsomes treated with [14C]-rivoglitazone at 20 uM after 2 to 4 hrs by radio-HPLC/LC-MS/MS analysis in presence of UDPGA, UDPGA/SAM and NADPH-generating system; type: ADME
[1] = target: T1, UDP-glucuronosyltransferase 2B4 (Homo sapiens, UniProt P06133); test: Activity of human UGT2B4 expressed in microsomes isolated from baculovirus infected insect cell assessed as enzyme-mediated 2-mercapto-3-(4-((6-methoxy-1-methyl-1H-benzo[d]imidazol-2-yl)methoxy)phenyl)propanoic acid formation at 20 uM after 4 hrs by radio-HPLC/LC-MS/MS analysis in presence of UDPGA; type: ADME
T1 sequence (P06133 whole entry): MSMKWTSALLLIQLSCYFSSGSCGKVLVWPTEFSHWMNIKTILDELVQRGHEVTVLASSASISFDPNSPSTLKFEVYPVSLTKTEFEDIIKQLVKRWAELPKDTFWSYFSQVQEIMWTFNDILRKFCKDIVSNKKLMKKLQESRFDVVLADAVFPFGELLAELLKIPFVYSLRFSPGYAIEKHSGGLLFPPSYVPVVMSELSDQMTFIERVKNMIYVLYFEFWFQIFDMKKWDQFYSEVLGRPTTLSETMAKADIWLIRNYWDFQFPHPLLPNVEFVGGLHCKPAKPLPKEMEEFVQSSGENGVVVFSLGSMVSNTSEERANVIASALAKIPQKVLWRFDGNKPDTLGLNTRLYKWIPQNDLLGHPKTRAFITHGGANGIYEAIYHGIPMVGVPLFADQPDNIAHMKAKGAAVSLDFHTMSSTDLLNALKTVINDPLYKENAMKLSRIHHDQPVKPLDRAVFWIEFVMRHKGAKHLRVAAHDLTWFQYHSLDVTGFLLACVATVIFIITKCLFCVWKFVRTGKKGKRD

Cytochrome P450 2D6 = Cytochrome P450 2D6 (Homo sapiens, UniProt P10635); test: Activity of human CYP2D6 expressed in microsomes isolated from baculovirus infected insect cell assessed as enzyme-mediated 3-(4-((6-methoxy-1-methyl-1H-benzo[d]imidazol-2-yl)methoxy)phenyl)-2-(methylsulfinyl)propanamide formation at 20 uM after 2 hrs by radio-HPLC/LC-MS/MS analysis in presence of NADPH-generating system/SAM; type: ADME
[2] = Drug metabolism in human hepatocytes assessed as formation of 5-hydroxy-5-(4-((6-methoxy-1-methyl-1H-benzo[d]imidazol-2-yl)methoxy)benzyl)thiazolidine-2,4-dione at 30 uM after 3 hrs by radio-HPLC/LC-MS/MS analysis in presence of NADPH-generating system and NADPH-generating system/SAM; type: ADME, cell-based, Hepatocyte
Cytochrome P450 1A2 = target: T2, Cytochrome P450 1A2 (Homo sapiens, UniProt P05177); test: Activity of human CYP1A2 expressed in microsomes isolated from baculovirus infected insect cell assessed as enzyme-mediated 2-hydroxy-3-(4-((6-methoxy-1-methyl-1H-benzo[d]imidazol-2-yl)methoxy)phenyl)propanamide formation at 20 uM after 2 hrs by radio-HPLC/LC-MS/MS analysis in presence of NADPH-generating system and NADPH-generating system/SAM; type: ADME
T2 sequence (P05177 whole entry): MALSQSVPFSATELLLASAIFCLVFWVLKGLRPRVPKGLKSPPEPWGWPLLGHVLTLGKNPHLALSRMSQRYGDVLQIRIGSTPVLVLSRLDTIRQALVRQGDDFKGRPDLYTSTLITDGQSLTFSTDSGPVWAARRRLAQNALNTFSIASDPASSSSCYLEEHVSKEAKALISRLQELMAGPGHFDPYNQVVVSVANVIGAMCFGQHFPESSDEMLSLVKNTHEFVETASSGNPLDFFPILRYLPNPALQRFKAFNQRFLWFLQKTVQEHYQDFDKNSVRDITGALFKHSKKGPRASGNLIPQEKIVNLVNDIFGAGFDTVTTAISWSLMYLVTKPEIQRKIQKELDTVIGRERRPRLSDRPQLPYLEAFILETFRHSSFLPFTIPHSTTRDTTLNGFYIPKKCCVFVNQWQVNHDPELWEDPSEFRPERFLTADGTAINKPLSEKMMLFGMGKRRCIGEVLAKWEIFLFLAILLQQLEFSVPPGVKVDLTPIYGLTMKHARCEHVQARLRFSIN
Outline: (§1)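 Baculovirus/insect-cell microsomes expressing single human CYPs, 1 mg/ml protein, with 50 mM potassium phosphate (pH 7.4) or 100 mM Tris-HCl (pH 7.5). NADPH-generating system: 2 mM NADP⁺, 20 mM glucose 6-phosphate, 2 units/ml G6PDH, 10 mM MgCl₂. [¹⁴C]rivoglitazone at 20 μM, 2 h at 37°C with shaking. Control used insect-cell control supersomes. Stopped with acetonitrile; supernatant concentrated under nitrogen; metabolites analysed by radio-HPLC, LC-MS and LC-MS/MS.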

[3] = Drug metabolism in monkey hepatocytes assessed as formation of (2S,3S,4S,5R,6R)-3,4,5-trihydroxy-6-(5-(4-((6-methoxy-1-methyl-1H-benzo[d]imidazol-2-yl)methoxy)benzyl)-2,4-dioxothiazolidin-3-yl)tetrahydro-2H-pyran-2-carboxylic acid at 30 uM after 3 hrs by radio-HPLC/LC-MS/MS analysis; conditions: cynomolgus monkey
Cytochrome P450 2C8 [4] = target: T3, Cytochrome P450 2C8 (Homo sapiens, UniProt P10632); test: Activity of human CYP2C8 expressed in microsomes isolated from baculovirus infected insect cell assessed as enzyme-mediated 2-mercapto-3-(4-((6-methoxy-1-methyl-1H-benzo[d]imidazol-2-yl)methoxy)phenyl)propanamide formation at 20 uM after 2 hrs by radio-HPLC/LC-MS/MS analysis in presence of NADPH-generating system and NADPH-generating system/SAM; type: ADME; outline: as §1
T3 sequence (P10632 whole entry): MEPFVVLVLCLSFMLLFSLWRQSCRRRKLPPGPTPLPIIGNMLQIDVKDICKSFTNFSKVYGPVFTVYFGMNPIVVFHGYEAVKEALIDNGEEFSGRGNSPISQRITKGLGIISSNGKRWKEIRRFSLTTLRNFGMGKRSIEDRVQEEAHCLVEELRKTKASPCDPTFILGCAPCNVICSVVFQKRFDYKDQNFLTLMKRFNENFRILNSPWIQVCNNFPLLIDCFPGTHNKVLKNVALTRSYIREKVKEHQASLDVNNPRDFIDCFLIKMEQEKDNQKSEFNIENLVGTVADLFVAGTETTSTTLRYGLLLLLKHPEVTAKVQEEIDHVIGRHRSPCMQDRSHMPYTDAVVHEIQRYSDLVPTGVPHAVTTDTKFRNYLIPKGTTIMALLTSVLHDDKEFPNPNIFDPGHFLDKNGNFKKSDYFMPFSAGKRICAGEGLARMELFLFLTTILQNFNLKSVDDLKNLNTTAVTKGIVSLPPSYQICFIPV

Cytochrome P450 2C8 [5] = target: T3, Cytochrome P450 2C8; test: Activity of human CYP2C8 expressed in microsomes isolated from baculovirus infected insect cell assessed as enzyme-mediated 5-hydroxy-5-(4-((6-methoxy-1-methyl-1H-benzo[d]imidazol-2-yl)methoxy)benzyl)thiazolidine-2,4-dione formation at 20 uM after 2 hrs by radio-HPLC/LC-MS/MS analysis in presence of NADPH-generating system and NADPH-generating system/SAM; type: ADME; outline: as §1
Cytochrome P450 3A5 = Cytochrome P450 3A5 (Homo sapiens, UniProt P20815); test: Activity of human CYP3A5 expressed in microsomes isolated from baculovirus infected insect cell assessed as enzyme-mediated 2-mercapto-3-(4-((6-methoxy-1-methyl-1H-benzo[d]imidazol-2-yl)methoxy)phenyl)propanoic acid formation at 20 uM after 2 hrs by radio-HPLC/LC-MS/MS analysis in presence of NADPH-generating system; type: ADME
Outline: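 cDNA-expressed human CYP3A5 in baculovirus-insect-cell microsomes (1 mg/ml protein) was incubated with [¹⁴C]rivoglitazone (20 μM) in 50 mM potassium phosphate (pH 7.4) or 100 mM Tris-HCl (pH 7.5). NADPH-generating system: 2 mM NADP⁺, 20 mM glucose 6-phosphate, 2 units/ml G6PDH, 10 mM MgCl₂. Incubation ran 2 h at 37°C with shaking; insect-cell control supersomes served as control. Acetonitrile stop, supernatant concentrated, then radio-HPLC, LC-MS and LC-MS/MS.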

Cytochrome P450 2D6, sequence (P10635 whole entry): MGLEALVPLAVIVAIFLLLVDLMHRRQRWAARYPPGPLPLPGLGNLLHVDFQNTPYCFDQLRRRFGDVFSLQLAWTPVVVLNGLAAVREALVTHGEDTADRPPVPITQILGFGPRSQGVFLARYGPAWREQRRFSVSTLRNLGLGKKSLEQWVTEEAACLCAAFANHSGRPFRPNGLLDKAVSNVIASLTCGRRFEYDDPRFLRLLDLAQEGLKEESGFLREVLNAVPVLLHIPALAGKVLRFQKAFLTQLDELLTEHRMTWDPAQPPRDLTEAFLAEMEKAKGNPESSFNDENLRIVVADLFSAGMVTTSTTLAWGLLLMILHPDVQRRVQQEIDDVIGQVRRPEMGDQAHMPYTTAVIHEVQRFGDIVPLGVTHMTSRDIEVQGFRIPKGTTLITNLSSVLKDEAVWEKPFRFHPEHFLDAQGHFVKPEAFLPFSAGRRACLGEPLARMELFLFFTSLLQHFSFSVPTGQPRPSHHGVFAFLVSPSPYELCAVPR
Cytochrome P450 3A5, sequence (P20815 whole entry): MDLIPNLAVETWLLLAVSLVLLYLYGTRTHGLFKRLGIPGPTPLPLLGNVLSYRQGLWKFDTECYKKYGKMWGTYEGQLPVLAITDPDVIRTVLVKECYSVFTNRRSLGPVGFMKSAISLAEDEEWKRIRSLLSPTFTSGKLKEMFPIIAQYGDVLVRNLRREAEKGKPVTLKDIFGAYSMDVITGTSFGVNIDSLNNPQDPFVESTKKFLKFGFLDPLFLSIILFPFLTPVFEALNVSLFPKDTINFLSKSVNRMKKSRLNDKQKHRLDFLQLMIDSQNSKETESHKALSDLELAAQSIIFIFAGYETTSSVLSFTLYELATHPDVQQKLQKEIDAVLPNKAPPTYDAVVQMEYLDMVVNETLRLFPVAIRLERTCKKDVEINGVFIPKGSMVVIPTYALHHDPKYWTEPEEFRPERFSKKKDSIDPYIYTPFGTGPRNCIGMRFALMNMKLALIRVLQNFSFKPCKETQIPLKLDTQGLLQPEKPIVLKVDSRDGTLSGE

| Drug metabolism (Liver microsome) | Drug metabolism [1] | Drug metabolism (Cytochrome P450 2D6) | Drug metabolism [2] | Drug metabolism (Cytochrome P450 1A2) | Drug metabolism [3] | Drug metabolism (Cytochrome P450 2C8 [4]) | Drug metabolism (Cytochrome P450 2C8 [5]) | Drug metabolism (Cytochrome P450 3A5) | Structure (SMILES) |
| --- | --- | --- | --- | --- | --- | --- | --- | --- | --- |
| metabolite_detected | – | – | – | – | – | – | – | – | COc1ccc2nc(COc3ccc(CC(S)C(=O)O)cc3)n(C)c2c1 (centres undefined) |
| – | metabolite_not_detected | metabolite_not_detected | metabolite_detected | metabolite_detected | metabolite_detected | metabolite_detected | metabolite_detected | metabolite_detected | COc1ccc2nc(COc3ccc(C[14CH]4SC(=O)NC4=O)cc3)n(C)c2c1.Cl (racemic) |

Reference: ChEMBL document CHEMBL3526048, “In vitro metabolism of rivoglitazone, a novel peroxisome proliferator-activated receptor γ agonist, in rat, monkey, and human liver microsomes and freshly isolated hepatocytes” (Drug Metab Dispos, 2011)
